Molecules are shown by their SMILES.

Sequence of 5-hydroxytryptamine receptor 7 (Homo sapiens) (P34969 whole entry): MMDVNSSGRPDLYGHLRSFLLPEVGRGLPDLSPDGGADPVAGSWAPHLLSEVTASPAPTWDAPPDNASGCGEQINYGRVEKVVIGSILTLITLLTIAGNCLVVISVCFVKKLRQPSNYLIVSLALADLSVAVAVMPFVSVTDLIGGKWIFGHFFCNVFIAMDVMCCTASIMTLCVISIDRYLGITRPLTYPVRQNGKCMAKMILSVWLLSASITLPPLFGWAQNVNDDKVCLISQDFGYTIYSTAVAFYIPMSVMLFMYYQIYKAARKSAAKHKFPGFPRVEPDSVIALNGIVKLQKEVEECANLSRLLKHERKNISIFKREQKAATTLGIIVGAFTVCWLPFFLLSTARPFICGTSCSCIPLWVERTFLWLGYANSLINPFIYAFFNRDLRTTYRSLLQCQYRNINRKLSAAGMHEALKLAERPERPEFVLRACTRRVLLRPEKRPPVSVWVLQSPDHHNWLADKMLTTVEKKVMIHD

The first experiment concerns the target 5-hydroxytryptamine receptor 7 (Homo sapiens) (UniProt P34969). Kind of experiment: Displacement of [3H]-LSD from human 5-HT7 receptor expressed in CHO-K1 cell membranes at 10 uM after 2 hr by micro beta2 scintillation counting analysis. Conditions: 0.1 uM, in the assay text read “at 0.1 uM” for “at 10 uM”. Put shortly:
(§1)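 Membranes of CHO-K1 cells stably expressing human 5-HT1A or 5-HT7 receptor. Buffer 50 mM Tris–HCl, 0.1 mM EDTA, 10 mM MgCl2. Each compound screened at final 10 µM and 1 µM. Incubation at 37 °C, 1 h for 5-HT1A and 2 h for 5-HT7. Non-specific binding defined with 10 µM 5-HT (5-HT1A) or 10 µM methiothepine (5-HT7). Output is percent inhibition of specific binding.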
A general note: Displacement assays read how much labelled ligand stays bound in the presence of the test substance.
For orientation: inhibition means the percentage by which the read-out fell short of the control. Lower therefore signals a response near the control. `COc1ccccc1OCCN1CCC(CNS(=O)(=O)c2cncc3ccccc23)CC1`: the inhibition was 54%.
Take `CC(C)Oc1ccccc1OCCN1CCC(CNS(=O)(=O)c2cccc(Cl)c2F)CC1`: the inhibition was 45%.
The molecule `COc1ccccc1OCCN1CCC(NS(=O)(=O)c2cncc3ccccc23)CC1` displayed an inhibition of 41%.
`COc1ccc(S(=O)(=O)NCC2CCN(CCOc3ccccc3OC)CC2)cc1OC` yielded an inhibition of 16%.
The molecule `CC(C)Oc1ccccc1OCCN1CCC(CNS(=O)(=O)c2cccc3cccnc23)CC1` showed an inhibition of 51%.

The target is the same in another experiment. Kind of experiment: Displacement of [3H]-LSD from human 5-HT7 receptor expressed in CHO-K1 cell membranes at 1 uM after 2 hr by micro beta2 scintillation counting analysis.
Conditions: not given
The procedure, abridged:
as §1
Molecule `COc1ccccc1OCCN1CCC(CNS(=O)(=O)c2cncc3ccccc23)CC1` yielded an inhibition of 89%.
Take `CC(C)Oc1ccccc1OCCN1CCC(CNS(=O)(=O)c2cccc(Cl)c2F)CC1`: the inhibition was 90%.
On to `COc1ccccc1OCCN1CCC(NS(=O)(=O)c2cncc3ccccc23)CC1`, for which the inhibition came to 87%.
`COc1ccc(S(=O)(=O)NCC2CCN(CCOc3ccccc3OC)CC2)cc1OC` registered an inhibition of 52%.
The molecule `CC(C)Oc1ccccc1OCCN1CCC(CNS(=O)(=O)c2cccc3cccnc23)CC1` yielded an inhibition of 91%.

A further experiment relates to Rattus norvegicus. Kind of experiment: Hypotensive activity in normotensive anesthetized Wistar rat assessed as decrease in diastolic blood pressure at 5 mg/kg, iv administered as single dose measured 60 mins post dose relative to control. Conditions: 1 h. The class given is functional. The procedure, abridged:
(§2)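 Male Wistar rats (200–250 g), groups of six, anaesthetized with thiopental 70 mg/kg ip. Left carotid artery cannulated with heparinized saline-filled tubing for pressure recording. Compounds dissolved in water and given once iv. Blood pressure taken at 0 min (control) and over 60 min afterward. Data as mean ± SEM, analysed by one-way ANOVA with Dunnett's test against 0 min.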
In general, inhibition in vivo refers to the share of the control response that was lost under treatment. As for `COc1ccccc1OCCN1CCC(NS(=O)(=O)c2cncc3ccccc23)CC1`, the inhibition in vivo at 5 mg/kg lay within 2 to 8%.

For a further experiment, the system named is Rattus norvegicus. Nature of the experiment: Hypotensive activity in normotensive anesthetized Wistar rat assessed as decrease in diastolic blood pressure at 2 mg/kg, iv administered as single dose measured 60 mins post dose relative to control. It is filed as functional. Conditions: 1 h. The procedure, abridged:
as §2
Turning to `COc1ccccc1OCCN1CCC(NS(=O)(=O)c2cncc3ccccc23)CC1`, the inhibition in vivo at 2 mg/kg lay within 4 to 8%.

For another experiment, the system named is Rattus norvegicus. Nature of the experiment: Hypotensive activity in normotensive anesthetized Wistar rat assessed as decrease in systolic blood pressure at 2 mg/kg, iv administered as single dose measured 60 mins post dose relative to control. It is filed as functional. The following applies: 1 h. Put shortly:
as §2
For the molecule `CC(C)Oc1ccccc1OCCN1CCC(CNS(=O)(=O)c2cccc(Cl)c2F)CC1`, the inhibition in vivo at 2 mg/kg was 7%.
Turning to `COc1ccccc1OCCN1CCC(NS(=O)(=O)c2cncc3ccccc23)CC1`, the inhibition in vivo at 2 mg/kg was 4 to 10%.

For the next experiment, the system named is Rattus norvegicus. Nature of the experiment: Hypotensive activity in normotensive anesthetized Wistar rat assessed as decrease in systolic blood pressure at 5 mg/kg, iv administered as single dose measured 60 mins post dose relative to control. It is filed as functional. The following applies: 1 h. Put shortly:
as §2
Consider `CC(C)Oc1ccccc1OCCN1CCC(CNS(=O)(=O)c2cccc(Cl)c2F)CC1`, for which the inhibition in vivo at 5 mg/kg is 2 to 5%.
In the case of `COc1ccccc1OCCN1CCC(NS(=O)(=O)c2cncc3ccccc23)CC1`, the inhibition in vivo at 5 mg/kg was 6 to 11%.

The next experiment deals with T1, 5-hydroxytryptamine receptor 1A (Homo sapiens) (UniProt P08908).
T1 sequence (whole entry): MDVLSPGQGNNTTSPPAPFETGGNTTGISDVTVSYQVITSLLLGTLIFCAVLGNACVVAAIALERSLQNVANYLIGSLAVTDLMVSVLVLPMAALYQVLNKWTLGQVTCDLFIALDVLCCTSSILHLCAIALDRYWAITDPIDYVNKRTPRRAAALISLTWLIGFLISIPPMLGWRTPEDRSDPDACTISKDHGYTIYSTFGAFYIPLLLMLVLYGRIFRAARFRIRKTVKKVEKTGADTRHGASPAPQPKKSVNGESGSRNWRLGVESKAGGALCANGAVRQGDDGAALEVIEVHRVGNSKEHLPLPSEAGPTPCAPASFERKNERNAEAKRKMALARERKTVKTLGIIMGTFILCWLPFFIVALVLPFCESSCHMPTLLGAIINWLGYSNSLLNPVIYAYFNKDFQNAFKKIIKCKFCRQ
Nature of the experiment: Displacement of [3H]-8-OH-DPAT from human 5-HT1A receptor expressed in CHO-K1 cell membranes at 1 uM after 1 hr by micro beta2 scintillation counting analysis.
Conditions: not given
The procedure, abridged: as §1
In turn, `COc1ccccc1OCCN1CCC(CNS(=O)(=O)c2cncc3ccccc23)CC1` showed an inhibition of 78%.
On to `CC(C)Oc1ccccc1OCCN1CCC(CNS(=O)(=O)c2cccc(Cl)c2F)CC1`, for which the inhibition stood at 59%.
The same measure, in the same setting: as for `COc1ccccc1OCCN1CCC(NS(=O)(=O)c2cncc3ccccc23)CC1`, the figure is 69%; as for `COc1ccc(S(=O)(=O)NCC2CCN(CCOc3ccccc3OC)CC2)cc1OC`, 72%.
`CC(C)Oc1ccccc1OCCN1CCC(CNS(=O)(=O)c2cccc3cccnc23)CC1` gave an inhibition of 61%.
